From ChEMBL document CHEMBL1926538, “3,5-Disubstituted-thiazolidine-2,4-dione analogs as anticancer agents: design, synthesis and biological characterization” (Eur J Med Chem, 2012)
Calls of active or inactive are those of the source. The calls are words filed in the database; no cut-off is given here.

Tests used:
[1] = tested on: U-937; assay: Induction of apoptosis in human U937 cells assessed as viable cells at 10 uM after 6 hrs by annexinV-propidium iodide staining-based flow cytometric analysis (reference value: 80.3%); type: functional; conditions: U-937, 6 h, read-out: Activity
[2] = tested on: U-937; assay: Cell cycle arrest in human U937 cells assessed as accumulation at S-phase at 10 uM after 24 hrs by propidium iodide staining-based flow cytometric analysis; type: functional
Summary of the method: (§1)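 Cells cultured in RPMI 1640 with 10% FBS and treated 24 h at the indicated concentrations. Stained with propidium iodide for 4 h at 4 °C in the dark. Flow cytometry gave the percentage of cells in G₀/G₁, S, G₂/M and sub-G₁ phases.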

[3] = molecular target: Proto-oncogene tyrosine-protein kinase Src (Homo sapiens) (UniProt P12931); assay: Inhibition of SRC at 10 uM
[4] = tested on: U-937; assay: Induction of apoptosis in human U937 cells assessed as necrotic cells at 10 uM after 18 hrs by annexinV-propidium iodide staining-based flow cytometric analysis (reference value: 0.7%); type: functional
[5] = molecular target: Interleukin-1 receptor-associated kinase 4 (Homo sapiens) (UniProt Q9NWZ3); assay: Inhibition of IRAK4 at 10 uM
[6] = molecular target: RAF proto-oncogene serine/threonine-protein kinase (Homo sapiens) (UniProt P04049); assay: Inhibition of c-Raf at 10 uM
[7] = molecular target: Insulin-like growth factor 1 receptor (Homo sapiens) (UniProt P08069); assay: Inhibition of IGF1R at 10 uM
[8] = tested on: DU-145; assay: Induction of apoptosis in human DU145 cells assessed as viable cells at 20 uM after 24 hrs by annexinV-propidium iodide staining-based flow cytometric analysis (reference value: 89%); type: functional; conditions: DU-145, 24 h, read-out: Activity
[9] = molecular target: Tyrosine-protein kinase BTK (Homo sapiens) (UniProt Q06187); assay: Inhibition of BTK at 10 uM
[10] = tested on: U-937; assay: Induction of apoptosis in human U937 cells assessed as early apoptotic cells at 10 uM after 18 hrs by annexinV-propidium iodide staining-based flow cytometric analysis (reference value: 4.3%); type: functional
[11] = tested on: U-937; assay: Induction of apoptosis in human U937 cells assessed as late apoptotic cells at 10 uM after 3 hrs by annexinV-propidium iodide staining-based flow cytometric analysis (reference value: 8.6%); type: functional
[12] = Induction of apoptosis in human M12 cells assessed as viable cells at 20 uM after 24 hrs by annexinV-propidium iodide staining-based flow cytometric analysis (reference value: 80.18%); type: functional; conditions: M12, 24 h, read-out: Activity
[13] = molecular target: Protein kinase C zeta type (Homo sapiens) (UniProt Q05513); assay: Inhibition of PKCzeta at 10 uM
[14] = tested on: U-937; assay: Growth inhibition of human U937 cells after 72 hrs by MTS assay in presence of 320 uM AMPK activator AICA; type: functional, cell-based
Summary of the method: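 U937 cells exposed 72 h, with or without AICA 320 µM, then MTS added. Absorbance read at 490 nm, expressed as percentage of untreated controls. Data are mean percentage viability, n = 6, error bars SEM.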

[15] = molecular target: Calcium/calmodulin-dependent protein kinase type IV (Homo sapiens) (UniProt Q16566); assay: Inhibition of CAMK4 at 10 uM
[16] = molecular target: Insulin receptor (Homo sapiens) (UniProt P06213); assay: Inhibition of INSR at 10 uM
[17] = molecular target: Dual specificity tyrosine-phosphorylation-regulated kinase 1A (Homo sapiens) (UniProt Q13627); assay: Inhibition of DYRK1a at 10 uM
[18] = tested on: U-937; assay: Induction of apoptosis in human U937 cells assessed as early apoptotic cells at 3 uM after 3 hrs by annexinV-propidium iodide staining-based flow cytometric analysis (reference value: 2.8%); type: functional
[19] = molecular target: Calcium/calmodulin-dependent protein kinase type II subunit beta (Homo sapiens) (UniProt Q13554); assay: Inhibition of CAMK2 at 10 uM
[20] = molecular target: RAC-alpha serine/threonine-protein kinase (Homo sapiens) (UniProt P31749); assay: Inhibition of AKT1 at 10 uM
[21] = tested on: U-937; assay: Induction of apoptosis in human U937 cells assessed as necrotic cells at 10 uM after 3 hrs by annexinV-propidium iodide staining-based flow cytometric analysis (reference value: 2.3%); type: functional
[22] = molecular target: Fibroblast growth factor receptor 1 (Homo sapiens) (UniProt P11362); assay: Inhibition of FGFR1 at 10 uM
[23] = tested on: U-937; assay: Cell cycle arrest in human U937 cells assessed as accumulation at S-phase at 15 uM after 24 hrs by propidium iodide staining-based flow cytometric analysis; type: functional; summary of the method: as §1
[24] = molecular target: RAF proto-oncogene serine/threonine-protein kinase (Homo sapiens) (UniProt P04049); assay: Inhibition of raf-mediated ERK phosphorylation in human U937 cells at 3 uM after 1 hr by Western blot analysis; type: cell-based; conditions: U-937
Summary of the method: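 Cells in RPMI 1640 with 10% heat-inactivated FBS, 37 °C, 5% CO2; treated in growing medium (DU145 24 h; U937 1 h at 5 × 10⁵/mL). Lysed by sonication in SDS sample buffer with protease inhibitors plus 1 mM orthovanadate and pyrophosphate, boiled 5 min. Blots blocked in 5% milk, primary antibodies 1:1000 overnight at 4 °C, HRP secondary 1:2000, chemiluminescence; α-tubulin loading control.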

[25] = molecular target: c-Jun N-terminal kinase, JNK (Homo sapiens) (UniProt P45983+P53779+P45984); assay: Inhibition JNK phosphorylation in human U937 cells at 1 to 10 uM after 1 hr by Western blot analysis; type: cell-based; conditions: U-937
Summary of the method: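 U937 cells at 5 × 10^5/mL were exposed to compound for 1 h, then sonicated in SDS/DTT sample buffer with protease inhibitors plus 1 mM orthovanadate and pyrophosphate, and boiled 5 min. Blots were blocked in 5% milk, probed with primary antibody overnight at 4 °C and 1:2000 HRP secondary, and read by chemiluminescence. α-Tubulin reprobe served as loading control. Blots shown represent one of three experiments.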

[26] = molecular target: Mitogen-activated protein kinase 3 (Homo sapiens) (UniProt P27361); assay: Inhibition of Erk1 at 10 uM
[27] = molecular target: Ribosomal protein S6 kinase alpha-5 (Homo sapiens) (UniProt O75582); assay: Inhibition of MSK1 at 10 uM
[28] = molecular target: Mitogen-activated protein kinase kinase kinase kinase 4 (Homo sapiens) (UniProt O95819); assay: Inhibition of HGK at 10 uM
[29] = tested on: U-937; assay: Induction of apoptosis in human U937 cells assessed as viable cells at 10 uM after 18 hrs by annexinV-propidium iodide staining-based flow cytometric analysis (reference value: 87.2%); type: functional; conditions: U-937, 18 h, read-out: Activity
[30] = molecular target: Serine/threonine-protein kinase MARK1 (Homo sapiens) (UniProt Q9P0L2); assay: Inhibition of MARK1 at 10 uM
[31] = molecular target: MAP kinase p38 (Homo sapiens) (UniProt O15264+Q15759+Q16539+P53778); assay: Inhibition p38 phosphorylation in human U937 cells at 1 to 10 uM after 1 hr by Western blot analysis; type: cell-based; conditions: U-937
Summary of the method: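 p38 blot in U937: cells at 5 × 10⁵/mL in RPMI 1640 plus 10% FBS, exposed 1 h, sonicated in SDS sample buffer containing phosphatase inhibitors, boiled; immunoblot with primary antibody overnight at 4 °C, HRP secondary, chemiluminescent detection.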

RAF proto-oncogene serine/threonine-protein kinase (Homo sapiens), sequence (P04049 whole entry): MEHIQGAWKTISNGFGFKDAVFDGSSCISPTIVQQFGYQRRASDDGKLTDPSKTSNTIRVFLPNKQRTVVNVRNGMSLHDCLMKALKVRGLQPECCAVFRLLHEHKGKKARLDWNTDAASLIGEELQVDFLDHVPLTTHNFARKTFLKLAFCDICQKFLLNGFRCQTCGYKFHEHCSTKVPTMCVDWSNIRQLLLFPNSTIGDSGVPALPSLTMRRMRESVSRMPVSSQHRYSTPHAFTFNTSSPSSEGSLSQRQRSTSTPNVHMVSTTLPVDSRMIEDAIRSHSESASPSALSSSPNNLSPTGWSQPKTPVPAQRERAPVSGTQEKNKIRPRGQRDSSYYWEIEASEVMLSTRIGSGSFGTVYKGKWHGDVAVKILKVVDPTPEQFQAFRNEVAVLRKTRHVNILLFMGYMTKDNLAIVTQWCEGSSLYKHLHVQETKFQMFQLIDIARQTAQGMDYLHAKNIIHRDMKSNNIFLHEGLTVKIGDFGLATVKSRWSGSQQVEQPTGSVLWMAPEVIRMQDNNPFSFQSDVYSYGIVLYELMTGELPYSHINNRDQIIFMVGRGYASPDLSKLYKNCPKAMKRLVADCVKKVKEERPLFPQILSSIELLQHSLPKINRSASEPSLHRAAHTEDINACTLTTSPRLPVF
Ribosomal protein S6 kinase alpha-5 (Homo sapiens), sequence (O75582 whole entry, looked up): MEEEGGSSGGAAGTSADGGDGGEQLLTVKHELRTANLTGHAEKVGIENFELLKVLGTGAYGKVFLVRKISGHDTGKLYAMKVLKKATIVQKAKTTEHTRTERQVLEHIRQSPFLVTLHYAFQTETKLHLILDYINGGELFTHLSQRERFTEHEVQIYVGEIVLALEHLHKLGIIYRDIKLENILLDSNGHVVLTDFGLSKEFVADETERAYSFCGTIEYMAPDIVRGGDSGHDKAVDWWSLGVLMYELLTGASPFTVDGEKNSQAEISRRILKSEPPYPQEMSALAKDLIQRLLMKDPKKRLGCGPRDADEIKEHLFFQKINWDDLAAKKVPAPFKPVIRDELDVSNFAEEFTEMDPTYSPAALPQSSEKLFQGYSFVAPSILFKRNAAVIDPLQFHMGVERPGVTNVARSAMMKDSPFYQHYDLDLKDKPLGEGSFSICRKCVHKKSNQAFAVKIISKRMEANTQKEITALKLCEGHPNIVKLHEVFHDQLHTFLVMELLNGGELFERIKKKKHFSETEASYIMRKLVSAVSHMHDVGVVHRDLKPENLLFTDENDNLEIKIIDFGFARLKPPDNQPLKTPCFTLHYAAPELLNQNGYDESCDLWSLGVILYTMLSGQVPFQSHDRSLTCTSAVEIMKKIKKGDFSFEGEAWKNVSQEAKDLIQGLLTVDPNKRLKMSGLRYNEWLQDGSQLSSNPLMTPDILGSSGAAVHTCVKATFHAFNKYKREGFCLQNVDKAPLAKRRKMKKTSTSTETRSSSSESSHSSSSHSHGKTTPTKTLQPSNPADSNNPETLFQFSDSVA
Mitogen-activated protein kinase 3 (Homo sapiens), sequence (P27361 whole entry): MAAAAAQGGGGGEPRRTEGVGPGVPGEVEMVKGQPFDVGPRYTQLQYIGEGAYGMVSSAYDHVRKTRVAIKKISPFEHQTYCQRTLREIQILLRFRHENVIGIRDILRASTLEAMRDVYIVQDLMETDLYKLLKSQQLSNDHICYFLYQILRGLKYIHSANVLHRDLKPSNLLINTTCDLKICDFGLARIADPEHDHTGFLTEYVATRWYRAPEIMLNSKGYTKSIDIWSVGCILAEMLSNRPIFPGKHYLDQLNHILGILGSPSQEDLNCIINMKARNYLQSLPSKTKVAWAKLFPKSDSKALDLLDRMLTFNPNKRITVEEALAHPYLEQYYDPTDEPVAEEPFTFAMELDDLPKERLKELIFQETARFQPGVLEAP
Fibroblast growth factor receptor 1 (Homo sapiens), sequence (P11362 22-822 limits assumed): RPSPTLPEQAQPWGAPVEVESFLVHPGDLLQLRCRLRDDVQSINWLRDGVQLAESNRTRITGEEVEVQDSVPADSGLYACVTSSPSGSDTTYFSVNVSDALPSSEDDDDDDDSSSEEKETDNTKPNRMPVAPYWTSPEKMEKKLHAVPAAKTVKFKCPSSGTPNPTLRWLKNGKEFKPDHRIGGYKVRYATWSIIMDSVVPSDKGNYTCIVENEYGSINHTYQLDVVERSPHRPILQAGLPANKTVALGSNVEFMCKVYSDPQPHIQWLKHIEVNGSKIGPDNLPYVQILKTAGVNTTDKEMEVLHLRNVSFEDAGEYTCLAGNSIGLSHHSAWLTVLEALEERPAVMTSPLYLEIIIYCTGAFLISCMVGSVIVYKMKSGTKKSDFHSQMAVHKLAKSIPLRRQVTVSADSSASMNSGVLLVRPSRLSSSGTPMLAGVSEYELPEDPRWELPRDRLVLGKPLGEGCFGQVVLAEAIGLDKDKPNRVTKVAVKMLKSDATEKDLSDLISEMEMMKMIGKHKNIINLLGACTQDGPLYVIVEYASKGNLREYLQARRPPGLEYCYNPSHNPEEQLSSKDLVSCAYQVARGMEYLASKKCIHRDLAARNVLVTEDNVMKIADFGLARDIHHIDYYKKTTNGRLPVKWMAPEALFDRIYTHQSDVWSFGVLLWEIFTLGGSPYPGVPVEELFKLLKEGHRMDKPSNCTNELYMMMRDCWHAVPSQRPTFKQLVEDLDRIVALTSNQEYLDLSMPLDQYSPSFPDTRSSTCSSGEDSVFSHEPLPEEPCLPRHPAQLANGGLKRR
Insulin-like growth factor 1 receptor (Homo sapiens), sequence (P08069 31-736 limits assumed): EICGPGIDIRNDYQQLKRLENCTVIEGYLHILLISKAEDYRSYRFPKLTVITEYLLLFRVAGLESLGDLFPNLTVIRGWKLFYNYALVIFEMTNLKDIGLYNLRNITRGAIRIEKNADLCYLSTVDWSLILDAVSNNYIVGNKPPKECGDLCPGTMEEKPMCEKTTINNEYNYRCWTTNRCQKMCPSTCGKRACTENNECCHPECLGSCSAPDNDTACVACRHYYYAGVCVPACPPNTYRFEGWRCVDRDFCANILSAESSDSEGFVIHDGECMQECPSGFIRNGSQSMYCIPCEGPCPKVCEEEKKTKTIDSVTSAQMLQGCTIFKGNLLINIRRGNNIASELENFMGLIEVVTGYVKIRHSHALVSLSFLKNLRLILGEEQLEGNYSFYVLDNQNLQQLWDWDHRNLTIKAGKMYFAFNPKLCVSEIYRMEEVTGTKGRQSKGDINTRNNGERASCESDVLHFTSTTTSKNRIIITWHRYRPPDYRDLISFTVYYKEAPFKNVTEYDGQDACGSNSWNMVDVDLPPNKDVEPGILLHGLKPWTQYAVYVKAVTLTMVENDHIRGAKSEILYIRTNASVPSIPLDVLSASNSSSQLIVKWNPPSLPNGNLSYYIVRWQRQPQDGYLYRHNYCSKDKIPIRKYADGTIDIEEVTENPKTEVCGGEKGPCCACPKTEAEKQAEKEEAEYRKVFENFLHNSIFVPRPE
Insulin-like growth factor 1 receptor (Homo sapiens), sequence (P08069 741-1367 limits assumed): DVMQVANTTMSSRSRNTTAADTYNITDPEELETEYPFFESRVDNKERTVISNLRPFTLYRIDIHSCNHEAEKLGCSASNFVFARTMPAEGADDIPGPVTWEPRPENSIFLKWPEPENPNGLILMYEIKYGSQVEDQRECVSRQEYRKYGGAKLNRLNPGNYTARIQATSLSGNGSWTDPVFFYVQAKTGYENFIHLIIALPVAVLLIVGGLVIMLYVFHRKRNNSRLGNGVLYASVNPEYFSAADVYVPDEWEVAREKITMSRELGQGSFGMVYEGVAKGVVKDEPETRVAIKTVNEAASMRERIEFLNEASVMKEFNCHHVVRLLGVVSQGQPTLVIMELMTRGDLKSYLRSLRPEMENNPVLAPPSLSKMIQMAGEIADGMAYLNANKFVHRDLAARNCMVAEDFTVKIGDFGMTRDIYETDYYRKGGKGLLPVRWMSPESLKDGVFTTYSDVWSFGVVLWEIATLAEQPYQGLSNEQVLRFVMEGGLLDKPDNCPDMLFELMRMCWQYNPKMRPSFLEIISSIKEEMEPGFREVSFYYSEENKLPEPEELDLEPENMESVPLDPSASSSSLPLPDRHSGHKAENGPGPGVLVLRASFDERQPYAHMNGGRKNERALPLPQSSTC
Tyrosine-protein kinase BTK (Homo sapiens), sequence (Q06187 whole entry): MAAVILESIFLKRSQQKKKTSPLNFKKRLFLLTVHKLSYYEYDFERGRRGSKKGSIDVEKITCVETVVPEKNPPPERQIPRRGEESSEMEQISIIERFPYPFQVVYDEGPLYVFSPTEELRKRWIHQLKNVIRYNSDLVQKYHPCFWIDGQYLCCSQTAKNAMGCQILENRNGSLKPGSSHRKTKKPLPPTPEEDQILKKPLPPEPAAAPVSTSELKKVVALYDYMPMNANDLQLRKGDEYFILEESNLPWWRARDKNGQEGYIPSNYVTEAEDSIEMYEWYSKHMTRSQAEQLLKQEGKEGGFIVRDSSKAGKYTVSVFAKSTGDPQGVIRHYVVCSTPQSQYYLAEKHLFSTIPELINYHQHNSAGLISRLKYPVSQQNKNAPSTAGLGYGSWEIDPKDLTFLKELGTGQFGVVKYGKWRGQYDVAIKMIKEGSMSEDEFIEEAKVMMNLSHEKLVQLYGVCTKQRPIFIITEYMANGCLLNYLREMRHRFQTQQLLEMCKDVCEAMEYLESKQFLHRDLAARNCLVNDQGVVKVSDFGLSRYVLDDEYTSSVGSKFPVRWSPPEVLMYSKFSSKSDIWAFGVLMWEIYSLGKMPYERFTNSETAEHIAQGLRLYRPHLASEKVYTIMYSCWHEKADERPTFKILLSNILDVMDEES

NCCN1C(=O)S/C(=C\CCC2CCCCC2)C1=O
viability at 10 µM [1]: 40.2% | Activity [2]: 23.6% | inhibition [3]: 2% | Activity [4]: 2.1% | inhibition [5]: -1% | inhibition [6]: -1% | inhibition [7]: -5% | viability at 20 µM [8]: 65.5% | inhibition [9]: 12% | Activity [10]: 15% | Activity [11]: 11% | viability at 20 µM [12]: 5.1% | inhibition [13]: -8% | growth inhibition (GI) [14]: Active | inhibition [15]: 71% | inhibition [16]: -2% | inhibition [17]: -5% | Activity [18]: 3.5% | inhibition [19]: 60% | inhibition [20]: 3% | Activity [21]: 2.4% | inhibition [22]: 3% | Activity [23]: 31.4% | inhibition [24]: Active | inhibition [25]: inactive | inhibition [26]: 21% | inhibition [27]: 6% | inhibition [28]: -1% | viability at 10 µM [29]: 42.9% | inhibition [30]: 0% | inhibition [31]: inactive
